Results taken from ChEMBL document CHEMBL4406880, “Design, synthesis, and bioactivity of dihydropyrimidine derivatives as kinesin spindle protein inhibitors” (Bioorg Med Chem, 2019).

Assays:
Assay type in all cases: functional
RPMI-8226 = assay: Growth inhibition of human RPMI8226 cells incubated for 48 hrs by sulforhodamine B assay; settings: RPMI-8226, 48 h
Procedure, shortened: (§1)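 NCI-60 five-dose assay, SRB end-point, same culture conditions. Compound is tested at tenfold dilutions of 0.01, 0.1, 1, 10 and 100 µM for 48 h at 37 °C, with DMSO/PBS vehicle controls. Percentage growth at each concentration is taken against untreated cells and a time-zero plate. GI50 is 50% net growth decrease, TGI is total growth inhibition, and LC50 is 50% loss of initial cells.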

HOP-92 = assay: Growth inhibition of human HOP92 cells incubated for 48 hrs by sulforhodamine B assay; settings: HOP-92, 48 h; procedure, shortened: as §1
COLO 205 [1] = assay: Growth inhibition of human COLO205 cells incubated for 48 hrs by sulforhodamine B assay; settings: COLO 205, 48 h
Procedure, shortened: (§2)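 NCI-60 five-dose mode: five tenfold dilutions (0.01, 0.1, 1, 10, 100 µM) are applied for 48 h to cells in RPMI 1640 with 5% FBS at 37 °C. Endpoint is TCA fixation with sulforhodamine B read at 515 nm. % growth comes from the 0 h and control absorbances. GI50 is the concentration giving a 50% reduction in net cell growth.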

HCC 2998 [2] = assay: Growth inhibition of human HCC2998 cells incubated for 48 hrs by sulforhodamine B assay; settings: HCC 2998, 48 h; procedure, shortened: as §2
IGROV-1 = assay: Growth inhibition of human IGROV1 cells assessed as cell viability at 100 uM incubated for 48 hrs by sulforhodamine B assay; settings: IGROV-1, 48 h, read-out: Activity
SW-620 [3] = assay: Growth inhibition of human SW620 cells assessed as cell viability at 100 uM incubated for 48 hrs by sulforhodamine B assay; settings: SW-620, 48 h, read-out: Activity
KM12 [4] = assay: Growth inhibition of human KM12 cells assessed as cell viability at 100 uM incubated for 48 hrs by sulforhodamine B assay; settings: KM12, 48 h, read-out: Activity
HT-29 = assay: Growth inhibition of human HT-29 cells assessed as cell viability at 100 uM incubated for 48 hrs by sulforhodamine B assay; settings: HT-29, 48 h, read-out: Activity
EKVX = assay: Growth inhibition of human EKVX cells assessed as cell viability at 100 uM incubated for 48 hrs by sulforhodamine B assay; settings: read-out: Activity
MDA-MB-468 = assay: Growth inhibition of human MDA-MB-468 cells assessed as cell viability at 1 uM incubated for 48 hrs by sulforhodamine B assay; settings: MDA-MB-468, 48 h, read-out: Activity
OVCAR-4 = assay: Growth inhibition of human OVCAR4 cells assessed as cell viability at 1 uM incubated for 48 hrs by sulforhodamine B assay; settings: OVCAR-4, 48 h, read-out: Activity
SK-MEL-28 = assay: Growth inhibition of human SK-MEL-28 cells assessed as cell viability at 1 uM incubated for 48 hrs by sulforhodamine B assay; settings: SK-MEL-28, 48 h, read-out: Activity
NCI-H23 [5] = assay: Growth inhibition of human NCI-H23 cells assessed as cell viability at 1 uM incubated for 48 hrs by sulforhodamine B assay; settings: NCI-H23, 48 h, read-out: Activity
RXF 393 = assay: Growth inhibition of human RXF393 cells assessed as cell viability at 0.1 uM incubated for 48 hrs by sulforhodamine B assay; settings: RXF 393, 48 h, read-out: Activity
OVCAR-5 = assay: Growth inhibition of human OVCAR5 cells assessed as cell viability at 0.1 uM incubated for 48 hrs by sulforhodamine B assay; settings: OVCAR-5, 48 h, read-out: Activity
SK-MEL-5 [6] = assay: Growth inhibition of human SK-MEL-5 cells assessed as cell viability at 0.1 uM incubated for 48 hrs by sulforhodamine B assay; settings: SK-MEL-5, 48 h, read-out: Activity
Malme-3M = assay: Growth inhibition of human MALME-3M cells assessed as cell viability at 0.1 uM incubated for 48 hrs by sulforhodamine B assay; settings: read-out: Activity
HCT-116 = assay: Growth inhibition of human HCT116 cells assessed as cell viability at 0.1 uM incubated for 48 hrs by sulforhodamine B assay; settings: HCT-116, 48 h, read-out: Activity
COLO 205 [7] = assay: Growth inhibition of human COLO205 cells assessed as cell viability at 0.1 uM incubated for 48 hrs by sulforhodamine B assay; settings: COLO 205, 48 h, read-out: Activity
NCI-H23 [8] = assay: Growth inhibition of human NCI-H23 cells assessed as cell viability at 0.1 uM incubated for 48 hrs by sulforhodamine B assay; settings: NCI-H23, 48 h, read-out: Activity
MCF7 = assay: Growth inhibition of human MCF7 cells assessed as cell viability at 0.001 uM incubated for 48 hrs by sulforhodamine B assay relative to control; settings: MCF7, 48 h, read-out: Activity
SN12C = assay: Growth inhibition of human SN12C cells assessed as cell viability at 0.001 uM incubated for 48 hrs by sulforhodamine B assay relative to control; settings: read-out: Activity
OVCAR-8 = assay: Growth inhibition of human OVCAR8 cells assessed as cell viability at 0.001 uM incubated for 48 hrs by sulforhodamine B assay relative to control; settings: OVCAR-8, 48 h, read-out: Activity
SK-MEL-5 [9] = assay: Growth inhibition of human SK-MEL-5 cells assessed as cell viability at 0.001 uM incubated for 48 hrs by sulforhodamine B assay relative to control; settings: SK-MEL-5, 48 h, read-out: Activity
SW-620 [10] = assay: Growth inhibition of human SW620 cells assessed as cell viability at 0.001 uM incubated for 48 hrs by sulforhodamine B assay relative to control; settings: SW-620, 48 h, read-out: Activity
KM12 [11] = assay: Growth inhibition of human KM12 cells assessed as cell viability at 0.001 uM incubated for 48 hrs by sulforhodamine B assay relative to control; settings: KM12, 48 h, read-out: Activity
HCC 2998 [12] = assay: Growth inhibition of human HCC2998 cells assessed as cell viability at 0.001 uM incubated for 48 hrs by sulforhodamine B assay relative to control; settings: HCC 2998, 48 h, read-out: Activity
NCI-H522 = assay: Growth inhibition of human NCI-H522 cells assessed as cell viability at 0.001 uM incubated for 48 hrs by sulforhodamine B assay relative to control; settings: NCI-H522, 48 h, read-out: Activity
TK-10 = assay: Growth inhibition of human TK10 cells assessed as cell viability at 100 uM incubated for 48 hrs by sulforhodamine B assay; settings: TK-10, 48 h, read-out: Activity

CC1=C(C(=O)OCc2ccccc2)C(c2ccc3c(c2)OCO3)n2c(nc3ccccc32)N1 (racemic)
CC50 (RPMI-8226; read-out: LC50 (the source's name)): > 100 µM
TGI (RPMI-8226; read-out: TGI): > 100 µM
CC50 (RPMI-8226; read-out: pLC50 (the source's name) (converted)): > 100 µM
TGI (RPMI-8226; read-out: pTGI): > 100 µM
LC50 (concentration killing 50% of initial cells) (HOP-92; read-out: LC50): > 100 µM
TGI (HOP-92; read-out: TGI): > 100 µM
LC50 (concentration killing 50% of initial cells) (HOP-92; read-out: pLC50 (converted)): > 100 µM
TGI (HOP-92; read-out: pTGI): > 100 µM
GI50 (COLO 205 [1]; read-out: GI50): 0.5 µM
LC50 (COLO 205 [1]; read-out: LC50): > 100 µM
TGI (COLO 205 [1]; read-out: TGI): > 100 µM
GI50 (COLO 205 [1]; read-out: pGI50 (converted)): 0.501 µM
LC50 (COLO 205 [1]; read-out: pLC50 (converted)): > 100 µM
TGI (COLO 205 [1]; read-out: pTGI): > 100 µM
GI50 (HCC 2998 [2]; read-out: GI50): 11 µM
LC50 (HCC 2998 [2]; read-out: LC50): > 100 µM
TGI (HCC 2998 [2]; read-out: TGI): > 100 µM
GI50 (HCC 2998 [2]; read-out: pGI50 (converted)): 11 µM
LC50 (HCC 2998 [2]; read-out: pLC50 (converted)): > 100 µM
TGI (HCC 2998 [2]; read-out: pTGI): > 100 µM
viability at 100 µM (IGROV-1): 29%
viability at 100 µM (SW-620 [3]): 6%
viability at 100 µM (KM12 [4]): 18%
viability at 100 µM (HT-29): 5%
viability at 100 µM (EKVX): 29%
viability at 1 µM (MDA-MB-468): -9%
viability at 1 µM (OVCAR-4): 61%
viability at 1 µM (SK-MEL-28): 63%
viability at 1 µM (NCI-H23 [5]): 54%
viability at 0.1 µM (RXF 393): 90%
viability at 0.1 µM (OVCAR-5): 100%
viability at 0.1 µM (SK-MEL-5 [6]): 98%
viability at 0.1 µM (Malme-3M): 87%
viability at 0.1 µM (HCT-116): 100%
viability at 0.1 µM (COLO 205 [7]): 101%
viability at 0.1 µM (NCI-H23 [8]): 92%
viability at 0.001 µM (MCF7): 86%
viability at 0.001 µM (SN12C): 89%
viability at 0.001 µM (OVCAR-8): 95%
viability at 0.001 µM (SK-MEL-5 [9]): 98%
viability at 0.001 µM (SW-620 [10]): 98%
viability at 0.001 µM (KM12 [11]): 91%
viability at 0.001 µM (HCC 2998 [12]): 92%
viability at 0.001 µM (NCI-H522): 78%
viability at 100 µM (TK-10): 68%
